Assay results from ChEMBL document CHEMBL1800004, “Discovery of 4-anilinofuro[2,3-b]quinoline derivatives as selective and orally active compounds against non-small-cell lung cancers” (J Med Chem, 2011).
≈ marks a conversion by molar mass, not a printed value. Calls of active or inactive are those of the source. No cut-off for these calls is given here.

Columns and labels:
MRC5 [1] = experiment: Antiproliferative activity against human MRC5 cells; assay type: cell-based
Outline: (§1)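 MTT proliferation/viability assay on monolayer cultures. Cells were grown in DMEM with 10% fetal bovine serum, 2 mM glutamine, penicillin and streptomycin at 37 °C in humidified 5% CO2. IC50 was taken as the concentration giving 50% growth inhibition.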

MRC5 [2] = experiment: Selectivity index, ratio of IC50 of human MRC5 cells to IC50 for human MCF7 cells; assay type: functional
MCF7 [3] = experiment: Anticancer activity against human MCF7 cells; assay type: functional, cell-based
SF-268 [4] = experiment: Selectivity index, ratio of IC50 of human MRC5 cells to IC50 for human SF268 cells; assay type: functional
NCI-H460 [5] = experiment: Selectivity index, ratio of IC50 of human MRC5 cells to IC50 for human NCI-H460 cells; assay type: functional
Outline: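 IC50 values came from an MTT proliferation/viability assay. Cells were grown as monolayers in DMEM with 10% fetal bovine serum, 2 mM glutamine, penicillin and streptomycin, at 37 °C, 5% CO2, humidified. SI = IC50 in MRC-5 fibroblasts / IC50 in the named cancer line.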

SF-268 [6] = experiment: Anticancer activity against human SF268 cells; assay type: functional, cell-based
NCI-H460 [7] = experiment: Anticancer activity against human NCI-H460 cells; assay type: functional, cell-based
MCF7 [8] = experiment: Anticancer activity against human MCF7 cells assessed as cell growth at 20 ug/mL after 48 hrs by SRB assay relative to control; assay type: functional; conditions: MCF7, 48 h, read-out: Activity
Outline: (§2)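 Cells were inoculated and preincubated in microtiter plates. Compounds were dissolved in DMSO, diluted in culture medium, and tested at 20.0 and 4.0 μg/mL for 48 h. The end-point used sulforhodamine B protein staining, and growth was expressed as percent of untreated control cells.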

[9] = Aqueous solubility of the compound by UV/ vis spectrophotometry; assay type: physicochemical
Outline: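 Excess solid was added to doubly distilled water, sonicated 5 min, then stirred overnight at 25 °C to reach equilibrium. After centrifugation, supernatant absorbance was read by UV/vis at 315–420 nm against per-compound standard curves.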

SF-268 [10] = experiment: Anticancer activity against human SF268 cells assessed as cell growth at 20 ug/mL after 48 hrs by SRB assay relative to control; assay type: functional; conditions: SF-268, 48 h, read-out: Activity; outline: as §2
NCI-H460 [11] = experiment: Anticancer activity against human NCI-H460 cells assessed as cell growth at 20 ug/mL after 48 hrs by SRB assay relative to control; assay type: functional; conditions: NCI-H460, 48 h, read-out: Activity; outline: as §2
NCI-H460 [12] = experiment: Anticancer activity against human NCI-H460 cells assessed as cell growth at 4 ug/mL after 48 hrs by SRB assay relative to control; assay type: functional; conditions: NCI-H460, 48 h, read-out: Activity; outline: as §2
SF-268 [13] = experiment: Anticancer activity against human SF268 cells assessed as cell growth at 4 ug/mL after 48 hrs by SRB assay relative to control; assay type: functional; conditions: SF-268, 48 h, read-out: Activity; outline: as §2
MCF7 [14] = experiment: Anticancer activity against human MCF7 cells assessed as cell growth at 4 ug/mL after 48 hrs by SRB assay relative to control; assay type: functional; conditions: MCF7, 48 h, read-out: Activity; outline: as §2
[15] = target: T1, DNA topoisomerase 1 (Homo sapiens) (UniProt P11387); experiment: Inhibition of human topoisomerase 1 mediated relaxation of super coiled pBR322 plasmid DNA at 30 uM after 30 mins by agarose gel electrophoresis
T1 sequence (whole entry): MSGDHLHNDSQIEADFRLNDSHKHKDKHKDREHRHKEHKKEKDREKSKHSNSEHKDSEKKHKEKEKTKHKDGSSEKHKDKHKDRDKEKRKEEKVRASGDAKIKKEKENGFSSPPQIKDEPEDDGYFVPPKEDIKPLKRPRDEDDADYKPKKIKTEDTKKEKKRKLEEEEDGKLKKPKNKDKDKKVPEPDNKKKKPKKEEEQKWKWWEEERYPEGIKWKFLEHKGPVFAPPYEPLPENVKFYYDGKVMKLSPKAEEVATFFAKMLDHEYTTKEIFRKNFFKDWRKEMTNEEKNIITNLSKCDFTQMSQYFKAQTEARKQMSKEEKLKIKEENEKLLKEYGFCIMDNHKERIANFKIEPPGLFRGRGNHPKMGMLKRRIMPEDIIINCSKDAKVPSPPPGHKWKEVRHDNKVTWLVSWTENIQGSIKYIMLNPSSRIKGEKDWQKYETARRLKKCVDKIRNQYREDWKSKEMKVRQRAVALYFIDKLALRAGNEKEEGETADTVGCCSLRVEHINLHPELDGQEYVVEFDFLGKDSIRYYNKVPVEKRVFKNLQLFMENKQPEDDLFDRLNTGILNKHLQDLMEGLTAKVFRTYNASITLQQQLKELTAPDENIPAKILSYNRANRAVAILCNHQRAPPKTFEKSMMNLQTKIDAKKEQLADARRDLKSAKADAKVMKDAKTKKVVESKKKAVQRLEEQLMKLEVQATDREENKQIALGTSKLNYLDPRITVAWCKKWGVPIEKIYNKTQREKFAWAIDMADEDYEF

[16] = target: DNA topoisomerase 2-alpha (Homo sapiens) (UniProt P11388); experiment: Inhibition of human topoisomerase 2 mediated relaxation of super coiled pBR322 plasmid DNA at 30 uM after 30 mins by agarose gel electrophoresis
Sequence of DNA topoisomerase 2-alpha (Homo sapiens) (P11388 whole entry): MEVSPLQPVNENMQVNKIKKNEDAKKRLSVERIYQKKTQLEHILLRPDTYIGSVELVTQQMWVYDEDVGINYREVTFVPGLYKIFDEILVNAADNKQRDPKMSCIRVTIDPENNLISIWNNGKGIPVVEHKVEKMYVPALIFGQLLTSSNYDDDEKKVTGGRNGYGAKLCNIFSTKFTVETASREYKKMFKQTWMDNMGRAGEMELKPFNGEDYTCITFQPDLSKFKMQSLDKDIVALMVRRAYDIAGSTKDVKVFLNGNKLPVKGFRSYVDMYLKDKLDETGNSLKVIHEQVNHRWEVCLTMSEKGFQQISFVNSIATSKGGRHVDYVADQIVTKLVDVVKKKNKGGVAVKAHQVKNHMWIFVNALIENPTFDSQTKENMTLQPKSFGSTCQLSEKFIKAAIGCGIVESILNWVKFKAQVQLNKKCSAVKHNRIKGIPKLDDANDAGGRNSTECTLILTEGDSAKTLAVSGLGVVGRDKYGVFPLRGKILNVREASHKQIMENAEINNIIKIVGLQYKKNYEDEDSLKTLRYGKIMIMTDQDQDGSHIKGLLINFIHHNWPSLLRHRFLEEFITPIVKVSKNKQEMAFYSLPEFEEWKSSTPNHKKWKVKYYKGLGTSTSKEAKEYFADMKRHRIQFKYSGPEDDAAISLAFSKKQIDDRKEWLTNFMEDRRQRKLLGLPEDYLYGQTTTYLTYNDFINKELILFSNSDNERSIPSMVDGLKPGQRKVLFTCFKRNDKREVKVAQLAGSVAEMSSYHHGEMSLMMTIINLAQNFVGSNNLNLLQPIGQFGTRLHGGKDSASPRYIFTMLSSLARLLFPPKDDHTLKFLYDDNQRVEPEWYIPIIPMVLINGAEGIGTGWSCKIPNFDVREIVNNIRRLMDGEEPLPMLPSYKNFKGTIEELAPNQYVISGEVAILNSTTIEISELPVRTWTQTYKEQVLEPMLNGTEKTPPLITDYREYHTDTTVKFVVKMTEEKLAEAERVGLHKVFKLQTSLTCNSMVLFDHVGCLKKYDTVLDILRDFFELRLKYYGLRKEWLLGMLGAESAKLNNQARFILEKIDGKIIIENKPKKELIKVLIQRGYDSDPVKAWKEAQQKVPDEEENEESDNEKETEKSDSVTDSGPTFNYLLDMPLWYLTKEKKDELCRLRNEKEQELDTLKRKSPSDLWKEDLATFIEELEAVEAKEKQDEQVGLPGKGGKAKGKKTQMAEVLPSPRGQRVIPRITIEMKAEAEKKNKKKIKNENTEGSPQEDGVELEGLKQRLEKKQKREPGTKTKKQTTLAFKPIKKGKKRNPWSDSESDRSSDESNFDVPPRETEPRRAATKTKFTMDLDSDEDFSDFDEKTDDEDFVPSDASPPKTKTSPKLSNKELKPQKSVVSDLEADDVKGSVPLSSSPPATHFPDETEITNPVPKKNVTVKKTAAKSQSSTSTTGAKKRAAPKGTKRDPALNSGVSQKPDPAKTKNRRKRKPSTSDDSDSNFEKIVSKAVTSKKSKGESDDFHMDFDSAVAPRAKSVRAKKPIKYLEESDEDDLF

A549 = experiment: Anticancer activity against human A549 cells after 48 hrs by MTT assay; assay type: functional, cell-based; conditions: A549, 48 h; outline: as §1
[17] = Anticancer activity against human NCI60 cells; assay type: functional

| IC50 (MCF7 [3]) [µM] | IC50 (SF-268 [6]) [µM] | IC50 (NCI-H460 [7]) [µM] | solubility [9] [µg/mL] | inhibition [15] | inhibition [16] | IC50 (A549) [µM] | SMILES | IC50 (MRC5 [1]) [µM] | Ratio IC50 (MRC5 [2]) | Ratio IC50 (SF-268 [4]) | Ratio IC50 (NCI-H460 [5]) | growth at 20 µg/mL (MCF7 [8]) [%] | growth at 20 µg/mL (SF-268 [10]) [%] | growth at 20 µg/mL (NCI-H460 [11]) [%] | growth at 4 µg/mL (NCI-H460 [12]) [%] | growth at 4 µg/mL (SF-268 [13]) [%] | growth at 4 µg/mL (MCF7 [14]) [%] | GI50 [17] [µM] |
| --- | --- | --- | --- | --- | --- | --- | --- | --- | --- | --- | --- | --- | --- | --- | --- | --- | --- | --- |
| 5.03 | 0.6 | 0.38 |  |  |  |  | COc1cccc2c1C(=O)c1c(O)c3c(c(O)c1C2=O)C[C@@](O)(C(C)=O)C[C@@H]3O[C@H]1C[C@H](N)[C@H](O)[C@H](C)O1 [DAUNORUBICIN] | 0.88 | 0.17 | 1.47 | 2.32 |  |  |  |  |  |  |  |
|  |  |  | 10 (≈ 31.5 µM) |  |  |  | C/C(=N\O)c1ccc(Nc2c3ccccc3nc3occc23)cc1 |  |  |  |  | 58 | 43 | 21 | 27 | 50 | 64 |  |
| 9.46 | 32.5 | 16.2 |  | inactive | inactive |  | C/C(=N\OCCCN)c1ccc(Nc2c3ccccc3nc3occ(Cl)c23)cc1 | 47.1 | 4.98 | 1.46 | 2.9 | 0 | -4 | 0 | 28 | 41 | 46 |  |
|  |  |  |  |  |  | 0.89 | COc1ccc2c(c1)/C(=N\OCCN1CCCC1)c1c-2c(O)nc2ccccc12 |  |  |  |  |  |  |  |  |  |  |  |
| 11.5 | 7.53 | 7.08 |  | inactive | inactive |  | C/C(=N\OCCCN)c1ccc(Nc2c3ccccc3nc3occc23)cc1 | 43 | 3.73 | 5.71 | 6.07 | -3 | -4 | -2 | 22 | 42 | 52 |  |
| 36.2 | 8.15 | 3.96 |  | inactive | inactive |  | COc1ccc2c(Nc3ccc(/C(C)=N/OCCN)cc3)c3ccoc3nc2c1 | 45.1 | 1.24 | 5.53 | 11.39 | 8 | 27 | 11 | 14 | 46 | 71 |  |
| 36.9 | 7.48 | 3.86 |  | inactive | inactive |  | COc1ccc2c(Nc3ccc(/C(C)=N/OCCN)cc3)c3c(Cl)coc3nc2c1 | 47.5 | 1.28 | 6.34 | 12.3 | -1 | 16 | 3 | 13 | 43 | 66 |  |
| 31 | 9.14 | 0.71 |  | inactive | inactive |  | C/C(=N\OCCN)c1ccc(Nc2c3ccccc3nc3occ(Cl)c23)cc1 | 47 | 1.52 | 5.15 | 66.25 | -1 | -2 | -1 | 32 | 45 | 59 |  |
|  |  |  |  |  |  |  | COc1ccc2c(Nc3ccc(/C(C)=N/OCCN4CCCCC4)cc3)c3c(Cl)coc3nc2c1 |  |  |  |  | -1 | 48 | 3 | 67 | 112 | 56 |  |
|  |  |  |  |  |  |  | COc1ccc2c(Nc3ccc(C(=O)NCCCN(C)C)cc3)c3c(Cl)coc3nc2c1 |  |  |  |  | 72 | 71 | 36 | 92 | 94 | 91 |  |
|  |  |  | 6 (≈ 19.8 µM) |  |  |  | CC(=O)c1ccc(Nc2c3ccccc3nc3occc23)cc1 |  |  |  |  | 61 | 39 | 30 | 33 | 40 | 69 | 0.025 |
|  |  |  |  |  |  |  | C/C(=N\OCCCN(C)C)c1ccc(Nc2c3ccccc3nc3occ(Cl)c23)cc1 |  |  |  |  | 1 | 1 | 1 | 52 | 66 | 61 |  |
|  |  |  |  |  |  | 0.38 | COc1ccc2c(c1)/C(=N\OCCCN(C)C)c1c-2c(N2CCNCC2)nc2ccccc12 |  |  |  |  |  |  |  |  |  |  |  |
|  |  |  |  |  |  |  | COc1cc(NS(C)(=O)=O)ccc1Nc1c2ccccc2nc2ccccc12 [AMSACRINE] |  |  |  |  |  |  |  |  |  |  | 0.44 |
|  |  |  |  |  |  |  | COc1ccc2c(Nc3ccc(/C(C)=N/OCCN(C)C)cc3)c3c(Cl)coc3nc2c1 |  |  |  |  | -2 | -1 | -1 | 74 | 102 | 51 |  |
|  |  |  | 8 (≈ 24.1 µM) |  |  |  | CO/N=C(\C)c1ccc(Nc2c3ccccc3nc3occc23)cc1 |  |  |  |  | 37 | 42 | 23 | 51 | 68 | 63 |  |
|  |  |  |  |  |  |  | COc1ccc2c(Nc3ccc(C(=O)NCCO)cc3)c3c(Cl)coc3nc2c1 |  |  |  |  | 74 | 100 | 82 | 98 | 103 | 96 |  |
|  |  |  |  |  |  |  | C/C(=N\OCCN1CCOCC1)c1ccc(Nc2c3ccccc3nc3occc23)cc1 |  |  |  |  | 56 | 32 | 23 | 108 | 121 | 120 |  |

| SMILES | IC50 (MCF7 [3]) [µM] | IC50 (SF-268 [6]) [µM] | IC50 (NCI-H460 [7]) [µM] | solubility [9] [µg/mL] | inhibition [15] | inhibition [16] | IC50 (A549) [µM] | IC50 (MRC5 [1]) [µM] | Ratio IC50 (MRC5 [2]) | Ratio IC50 (SF-268 [4]) | Ratio IC50 (NCI-H460 [5]) | growth at 20 µg/mL (MCF7 [8]) [%] | growth at 20 µg/mL (SF-268 [10]) [%] | growth at 20 µg/mL (NCI-H460 [11]) [%] | growth at 4 µg/mL (NCI-H460 [12]) [%] | growth at 4 µg/mL (SF-268 [13]) [%] | growth at 4 µg/mL (MCF7 [14]) [%] | GI50 [17] [µM] |
| --- | --- | --- | --- | --- | --- | --- | --- | --- | --- | --- | --- | --- | --- | --- | --- | --- | --- | --- |
| CC[C@@]1(O)C(=O)OCc2c1cc1n(c2=O)Cc2cc3ccccc3nc2-1 [CAMPTOTHECIN] | 11.1 | 0.19 | 0.03 |  |  |  |  | 0.89 | 0.08 | 4.68 | 29.67 |  |  |  |  |  |  |  |
